{"source": "ChEMBL document CHEMBL4406830", "about": "“Galloyl esters of trans-stilbenes are inhibitors of FASN with anticancer activity on non-small cell lung cancer cells” (Eur J Med Chem, 2019)", "key": {"[1]": {"test": "Selectivity index, ratio of IC50 for human SAE cells lacking FASN expression to IC50 for human PC9 cells harboring FASN expression and EGFR delE746-A750 mutant", "in_short": "(§1)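 Index is the SAEC IC50 divided by the IC50 in the FASN-expressing NSCLC line. IC50s came from MTS viability after 72 h exposure at 37 °C, 5% CO2, DMSO 0.1% v/v. Absorbance was read at 490 nm after 2 h. The fit was % viability against log concentration, with 4 technical repeats and 3 independent experiments. NSCLC lines were grown in RPMI/10% FBS; SAEC in BEGM.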"}, "[2]": {"target": "Fatty acid synthase (Homo sapiens) (UniProt P49327)", "sequence (P49327 whole entry, looked up)": "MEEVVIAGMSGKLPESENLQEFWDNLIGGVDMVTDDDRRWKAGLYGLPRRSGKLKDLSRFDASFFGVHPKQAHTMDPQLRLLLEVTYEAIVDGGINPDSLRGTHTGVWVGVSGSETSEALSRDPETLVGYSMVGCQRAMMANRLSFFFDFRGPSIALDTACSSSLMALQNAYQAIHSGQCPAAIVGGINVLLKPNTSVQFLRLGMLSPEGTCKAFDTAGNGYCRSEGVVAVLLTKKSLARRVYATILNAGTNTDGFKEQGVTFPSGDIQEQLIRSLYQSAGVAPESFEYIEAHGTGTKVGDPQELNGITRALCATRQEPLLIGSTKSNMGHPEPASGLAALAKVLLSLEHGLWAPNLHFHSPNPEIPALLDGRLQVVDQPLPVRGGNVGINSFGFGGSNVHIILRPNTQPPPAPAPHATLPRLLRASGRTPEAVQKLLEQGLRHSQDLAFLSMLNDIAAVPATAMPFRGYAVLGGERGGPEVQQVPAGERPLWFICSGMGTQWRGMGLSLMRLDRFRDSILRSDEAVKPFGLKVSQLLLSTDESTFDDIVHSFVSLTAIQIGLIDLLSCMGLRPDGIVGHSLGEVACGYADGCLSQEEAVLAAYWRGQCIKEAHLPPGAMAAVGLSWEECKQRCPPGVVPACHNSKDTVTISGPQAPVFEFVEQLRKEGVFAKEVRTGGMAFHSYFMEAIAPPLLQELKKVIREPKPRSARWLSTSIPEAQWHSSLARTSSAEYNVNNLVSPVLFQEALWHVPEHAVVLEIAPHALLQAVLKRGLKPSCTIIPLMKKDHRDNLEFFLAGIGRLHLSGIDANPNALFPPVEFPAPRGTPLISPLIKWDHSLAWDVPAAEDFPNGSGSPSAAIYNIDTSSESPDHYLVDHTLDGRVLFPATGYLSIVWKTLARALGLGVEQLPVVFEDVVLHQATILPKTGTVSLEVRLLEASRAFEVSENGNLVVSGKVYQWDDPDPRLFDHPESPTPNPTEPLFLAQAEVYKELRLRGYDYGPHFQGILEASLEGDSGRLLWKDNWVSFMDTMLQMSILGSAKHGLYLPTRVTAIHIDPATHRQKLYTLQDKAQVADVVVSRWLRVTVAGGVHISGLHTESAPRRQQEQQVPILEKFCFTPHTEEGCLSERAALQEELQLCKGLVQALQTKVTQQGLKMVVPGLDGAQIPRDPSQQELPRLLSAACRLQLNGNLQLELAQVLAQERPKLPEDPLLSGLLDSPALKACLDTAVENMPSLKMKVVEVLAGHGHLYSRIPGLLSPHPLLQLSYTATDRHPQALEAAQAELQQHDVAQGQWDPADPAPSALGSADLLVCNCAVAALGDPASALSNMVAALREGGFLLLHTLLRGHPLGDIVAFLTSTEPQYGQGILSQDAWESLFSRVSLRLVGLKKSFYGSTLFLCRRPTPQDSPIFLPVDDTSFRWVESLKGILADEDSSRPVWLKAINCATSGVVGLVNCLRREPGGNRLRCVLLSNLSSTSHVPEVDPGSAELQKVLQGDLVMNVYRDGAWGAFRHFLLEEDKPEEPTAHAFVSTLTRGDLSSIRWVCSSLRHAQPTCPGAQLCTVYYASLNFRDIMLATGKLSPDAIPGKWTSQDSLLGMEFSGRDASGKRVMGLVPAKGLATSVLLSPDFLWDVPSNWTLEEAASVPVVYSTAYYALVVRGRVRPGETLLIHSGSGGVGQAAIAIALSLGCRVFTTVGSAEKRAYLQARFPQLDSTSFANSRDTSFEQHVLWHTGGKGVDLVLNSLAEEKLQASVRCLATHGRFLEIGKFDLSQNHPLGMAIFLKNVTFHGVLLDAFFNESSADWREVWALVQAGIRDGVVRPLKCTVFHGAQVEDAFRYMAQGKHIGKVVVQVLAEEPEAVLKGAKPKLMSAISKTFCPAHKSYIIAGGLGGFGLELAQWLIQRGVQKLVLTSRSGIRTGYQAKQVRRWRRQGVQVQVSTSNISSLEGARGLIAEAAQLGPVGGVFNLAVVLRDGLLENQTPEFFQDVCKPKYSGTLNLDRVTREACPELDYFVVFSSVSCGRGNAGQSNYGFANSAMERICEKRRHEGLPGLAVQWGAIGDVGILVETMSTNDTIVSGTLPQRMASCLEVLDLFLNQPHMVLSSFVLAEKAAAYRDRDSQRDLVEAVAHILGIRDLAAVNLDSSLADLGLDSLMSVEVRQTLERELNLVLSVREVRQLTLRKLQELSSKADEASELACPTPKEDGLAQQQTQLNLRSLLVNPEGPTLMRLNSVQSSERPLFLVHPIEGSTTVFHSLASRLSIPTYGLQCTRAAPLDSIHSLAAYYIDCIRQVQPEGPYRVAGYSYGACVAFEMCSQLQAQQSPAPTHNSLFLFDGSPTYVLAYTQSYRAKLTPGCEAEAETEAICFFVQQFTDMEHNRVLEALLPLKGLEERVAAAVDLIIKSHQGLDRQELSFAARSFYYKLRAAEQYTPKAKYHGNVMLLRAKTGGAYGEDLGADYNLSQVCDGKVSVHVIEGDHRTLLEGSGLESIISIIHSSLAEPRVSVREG", "test": "Inhibition of full length human FASN transfected in HeLa cell lysates at 10 uM using acetyl Co-A/malonyl Co-A as substrate preincubated with enzyme for 2 hrs followed by substrate addition measured after 10 mins in presence of NADPH by microplate reader analysis", "type": "subcellular", "details": "Lysate", "in_short": "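Human FASN was made by in vitro translation from a FASN plasmid. Lysate was diluted 3:7 in 100 mM potassium phosphate, pH 6.5, 1 mM EDTA. It was preincubated with compound (10 µM final) for 2 h at 37 °C. Buffer containing acetyl-CoA (55 µM) and NADPH (330 µM) was added, then the reaction was started with malonyl-CoA (500 µM stock). A340 was read at 0 and 10 min; triplicates.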"}, "PC-9 [3]": {"system": "PC-9", "test": "Antiproliferative activity against human PC9 cells harboring FASN expression and EGFR delE746-A750 mutant assessed as cell viability at 100 uM after 72 hrs in presence of exogenous lipid concentrate by MTS assay", "type": "functional, cell-based", "in_short": "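PC-9 cells seeded at 3 × 10^3 cells/100 µL in RPMI 1640 and left to attach overnight. Compound added as for the viability assay, with DMSO at 0.1% v/v. After 6 h at 37 °C and 5% CO2, chemically defined lipid concentrate was added to 2% v/v final. Incubation then continued 72 h. Viability was read by MTS absorbance at 490 nm against untreated cells, in triplicate.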"}, "[4]": {"test": "Cytotoxicity against human SAE cells lacking FASN expression assessed as reduction in cell viability after 72 hrs by MTS assay", "type": "cell-based", "in_short": "(§2)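 ATCC-sourced cells. H1299, H1650, H1703 and PC-9 were grown in RPMI 1640 with 10% FBS. A549 was grown in high-glucose DMEM with 10% FBS and 1 mM pyruvate. SAEC was grown in BEGM. Cells were seeded at 3 × 10^3 per well (H1650 3.5 × 10^3) and left to attach overnight. Serial dilutions from DMSO stocks were added, 0.1% DMSO final, for 72 h at 37 °C, 5% CO2. Medium was replaced, MTS added, and A490 read after 2 h. IC50 was taken from % viability versus log concentration, 3 experiments.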"}, "NCI-H1650": {"system": "NCI-H1650", "test": "Antiproliferative activity against human NCI-H1650 cells expressing FASN assessed as reduction in cell viability after 72 hrs by MTS assay", "type": "functional, cell-based", "details": "NCI-H1650, 72 h", "in_short": "as §2"}, "[5]": {"target": "Fatty acid synthase (Homo sapiens) (UniProt P49327)", "test": "(§3) Inhibition of FASN in human PC9 cells harboring FASN expression and EGFR delE746-A750 mutant assessed as disruption of AKT/FASN positive feedback loop by measuring ratio of phosphoAKT/AKT expression at 100 uM after 48 hrs in presence of exogenous lipid concentrate by Western immunoblot based densitometric assay relative to control", "type": "cell-based", "in_short": "(§4)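 PC-9 cells were seeded at 8 × 10^5 per 100 mm dish and treated 48 h with compound, with or without chemically defined lipid concentrate (vehicle control included). RIPA lysates with protease inhibitors were BCA-quantified and run on 8% SDS-PAGE, then PVDF. Blots were probed for phospho-AKT Ser473 and total AKT (each 1:1,000, TBS-T/milk block). ECL detection; pAKT/AKT densitometry normalised to untreated control.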"}, "PC-9 [6]": {"system": "PC-9", "test": "Antiproliferative activity against human PC9 cells harboring FASN expression and EGFR delE746-A750 mutant assessed as reduction in cell viability after 72 hrs by MTS assay", "type": "functional, cell-based", "details": "PC-9, 72 h", "in_short": "as §2"}, "A549": {"system": "A549", "test": "Antiproliferative activity against human A549 cells expressing FASN assessed as reduction in cell viability after 72 hrs by MTS assay", "type": "functional, cell-based", "details": "A549, 72 h", "in_short": "as §2"}, "[7]": {"target": "Fatty acid synthase (Homo sapiens) (UniProt P49327)", "test": "(§5) Inhibition of FASN in human PC9 cells harboring FASN expression and EGFR delE746-A750 mutant assessed as disruption of AKT/FASN positive feedback loop by measuring decrease in FASN expression at 100 uM after 48 hrs by Western immunoblot based densitometric assay relative to control", "type": "cell-based", "in_short": "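PC-9 or H1703 cells were seeded at 8 × 10^5 per 100 mm dish and treated for 48 h at 1 or 5 µM (or 5, 50 and 100 µM). RIPA lysates were BCA-quantified and run on 8% SDS-PAGE, then transferred to PVDF. Blots were probed for FASN, AKT, phospho-AKT S473 and GAPDH and detected by ECL. Bands were quantified by densitometry and normalised to vehicle control.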"}, "[8]": {"test": "Selectivity index, ratio of IC50 for human SAE cells lacking FASN expression to IC50 for human A549 cells expressing FASN", "in_short": "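The ratio IC50(SAEC)/IC50(NSCLC line) was calculated from 72 h MTS viability IC50 values.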"}, "[9]": {"target": "Fatty acid synthase (Homo sapiens) (UniProt P49327)", "test": "Inhibition of full length human FASN transfected in HeLa cell lysates at 150 uM using acetyl Co-A/malonyl Co-A as substrate preincubated with enzyme for 2 hrs followed by substrate addition measured after 10 mins in presence of NADPH by microplate reader analysis", "type": "subcellular", "details": "Lysate", "in_short": "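Human FASN was made by coupled in vitro translation of a FASN plasmid; the legend calls this HeLa cell lysate. Lysate was diluted 3:7 in 100 mM potassium phosphate pH 6.5 with 1 mM EDTA, then preincubated with compound for 2 h at 37 °C. Buffer containing acetyl-CoA (55 µM) and NADPH (330 µM) was added, and the reaction started with malonyl-CoA solution (500 µM). A340 was read at 0 and 10 min, and inhibition taken against untreated lysate. Triplicates.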"}, "[10]": {"test": "Selectivity index, ratio of IC50 for human SAE cells lacking FASN expression to IC50 for human NCI-H1703 cells expressing FASN", "in_short": "as §1"}, "PC-9 [11]": {"system": "PC-9", "test": "Induction of apoptosis in human PC9 cells harboring FASN expression and EGFR delE746-A750 mutant at 100 uM after 72 hrs by Annexin-V FITC/PI staining-based flow cytometry", "type": "functional, cell-based", "in_short": "(§6)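 H1703 or PC-9 cells seeded at 1.5 × 10^5 cells/2 mL in 6-well plates and left to attach overnight. Treated at 100 µM, with a 0.1% DMSO vehicle control, at 37 °C and 5% CO2. Exposure is given as 72 h in the results and 48 h in the methods. Cells were harvested, rinsed in ice-cold PBS, stained with Annexin V-FITC/PI in binding buffer and read by flow cytometry. Early apoptosis was Annexin V+ only; late apoptosis was double positive. Triplicates.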"}, "NCI-H1703 [12]": {"system": "NCI-H1703", "test": "Antiproliferative activity against human NCI-H1703 cells expressing FASN assessed as reduction in cell viability after 72 hrs by MTS assay", "type": "functional, cell-based", "details": "NCI-H1703, 72 h", "in_short": "as §2"}, "NCI-H1703 [13]": {"system": "NCI-H1703", "test": "Induction of apoptosis in human NCI-H1703 cells expressing FASN assessed as increase in late apoptotic cells at 100 uM after 72 hrs by Annexin-V FITC staining/PI-based flow cytometry", "type": "functional, cell-based", "in_short": "as §6"}, "NCI-H1299": {"system": "NCI-H1299", "test": "Antiproliferative activity against human NCI-H1299 cells expressing FASN assessed as reduction in cell viability after 72 hrs by MTS assay", "type": "functional, cell-based", "details": "NCI-H1299, 72 h", "in_short": "as §2"}, "[14]": {"test": "Selectivity index, ratio of IC50 for human SAE cells lacking FASN expression to IC50 for human NCI-H1299 cells expressing FASN expression", "in_short": "as §1"}, "[15]": {"test": "Selectivity index, ratio of IC50 for human SAE cells lacking FASN expression to IC50 for human NCI-H1650 cells expressing FASN", "in_short": "as §1"}, "[16]": {"target": "Fatty acid synthase (Homo sapiens) (UniProt P49327)", "test": "as §5, with “in ratio of phosphoAKT/AKT” for “in FASN”", "type": "cell-based", "in_short": "as §4"}, "[17]": {"target": "Fatty acid synthase (Homo sapiens) (UniProt P49327)", "test": "as §3, with “FASN” for “ratio of phosphoAKT/AKT”", "type": "cell-based", "in_short": "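PC-9 cells were seeded at 8 × 10^5 per 100 mm dish, attached overnight, then treated 48 h with compound plus chemically defined lipid concentrate. Cells were lysed in RIPA with protease inhibitors and protein quantified by BCA. Lysates were run on 8% SDS-PAGE and blotted to PVDF. Blots were probed for FASN (1:2,000, PBS-T/milk block) and GAPDH. ECL detection; FASN/GAPDH densitometry normalised to untreated control.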"}}, "note": "Active and inactive are the calls of the source. No cut-off for these calls is given here."}
{"smiles": "O=C(O[C@@H]1Cc2c(O)cc(O)cc2O[C@@H]1c1cc(O)c(O)c(O)c1)c1cc(O)c(O)c(O)c1", "note": "[EPIGALOCATECHIN GALLATE]", "values": [{"measurement": "Ratio IC50", "setting": "[1]", "result": 1.4}, {"measurement": "inhibition", "setting": "[2]", "result": "inactive"}, {"measurement": "inhibition", "setting": "PC-9 [3]", "result": "inactive"}, {"measurement": "IC50", "setting": "[4]", "result": 110, "unit": "µM"}, {"measurement": "IC50", "setting": "NCI-H1650", "result": 24.8, "unit": "µM"}, {"measurement": "Ratio", "setting": "[5]", "result": 0.67}, {"measurement": "IC50", "setting": "PC-9 [6]", "result": 77.4, "unit": "µM"}, {"measurement": "IC50", "setting": "A549", "result": 185, "unit": "µM"}, {"measurement": "Ratio", "setting": "[7]", "result": 0.06}, {"measurement": "Ratio IC50", "setting": "[8]", "result": 0.6}, {"measurement": "inhibition", "setting": "[9]", "result": "Active"}, {"measurement": "Ratio IC50", "setting": "[10]", "result": 6.4}, {"measurement": "Activity", "setting": "PC-9 [11]", "result": "Active"}, {"measurement": "IC50", "setting": "NCI-H1703 [12]", "result": 17.1, "unit": "µM"}, {"measurement": "Activity", "setting": "NCI-H1703 [13]", "result": "Active"}, {"measurement": "IC50", "setting": "NCI-H1299", "result": 20.6, "unit": "µM"}, {"measurement": "Ratio IC50", "setting": "[14]", "result": 5.3}, {"measurement": "Ratio IC50", "setting": "[15]", "result": 4.4}, {"measurement": "Ratio", "setting": "[16]", "result": 0.14}, {"measurement": "Ratio", "setting": "[17]", "result": 0.89}]}
